Fibroblast inh – blocks proliferation of human lung fibroblasts; 85,000 compounds, 1.1% hits; AID 719; LL 47 human lung fibroblast viability, ATP luminescence; active compounds read low; viability, % at 10 µM;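 active = viability at or below 50% in the single dose screen; inactive = viability above 50%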;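 also: compound exposure lasted 72 h before the ATP readout; 100% = median luminescence of untreated cell-only wells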
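Material: human lung fibroblast line LL 47, low passage; Evaluation: viability percentage against median untreated-cell control; Buffer or medium: 15% FBS in IMEM; Incubation: 72 h compound exposure at 37 °C after overnight plating; Dosing: 0.1% DMSO in all compound wells; Measured by: CellTiter-Glo luminescence.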
H69AR inhibit – blocks growth of human H69AR lung tumor cells; H69AR lung tumor viability, ATP luminescence, 72 h; active compounds read low; viability, % at 10 µM; 85,000 compounds, 6% hits;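 active = viability at or below 40%; inactive = viability above 40%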;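 also: multidrug resistant small cell line overexpressing MRP-1 efflux transporter; 100% = mean luminescence of untreated control wells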
Ecoli tolC – growth inhibitors of E. coli BW25113 tolC mutant; OD615; growth inhibition, % at 10 µM (by protocol); 65,000 compounds, 2.2% hits;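 active = growth inhibition at or above a cutoff equal to the mean over every tested compound plus 3 SD, cut at about 60% in these data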;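 also: growth measured after 20 h incubation at 37 °C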
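Test system: E. coli BW25113 ΔtolC::kan bacteria | Medium: Kanamycin-containing LB broth (50 µg/mL) | Dosing: One dose of 10 µM final | Times: 20 h incubation with compound, 37 °C | Detection: Optical density read at 615 nm | Read-out basis: Percent growth inhibition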
Jurkat tox 60K – reduces viability or proliferation of Jurkat cells; Jurkat E6.1 viability, ATP luminescence, 48 h; inhibition, % at 4 µM; 56,000 compounds, 1.2% hits; AID 463;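 active = inhibition above the mean inhibition of all tested compounds plus 3 SD, cut at about 28% in these data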
HUVEC inhibit – inhibitors of human endothelial cell proliferation | 86,000 compounds, 1.1% hits | AID 648 | viability, % at 10 µM (by protocol) | HUVEC proliferation, CellTiter-Glo luminescence, 72 h; active compounds read low;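 active = viability at or below 30%; inactive = viability above 30%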;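 also: 100% = median luminescence of DMSO-only cell control wells on each plate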
E coli WT exp – E. coli BW25113 growth inhibition, expanded screen. 98,000 compounds, 0.15% hits. OD600 absorbance. growth inhibition, % at 100 µM;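 active = growth inhibition above about 50% at one test dose, limit read from the data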;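 also: growth measured after 20 h incubation at 37 °C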
Active calls of the source: *; / = no result given. The list is not random: actives were taken first. Their share in the collection is about 6.4%.

SMILES	Fibroblast inh	H69AR inhibit	Ecoli tolC	Jurkat tox 60K	HUVEC inhibit	E coli WT exp
CCOC(=O)N1CCN(S(=O)(=O)c2ccc(C(=O)Nc3nc4c(s3)CC(C)CC4)cc2)CC1 (stereo not drawn)	7.7*	7.5*	-2	-5	17*	3
CCN(CC)CC(=O)Nc1c(C)cc(C)cc1C	105	/	-14	/	96	3
O=c1c2c(nc3nc(SCc4ccccc4)[nH]n13)CCC2	103	84	8	2	99	0
CCCn1c(=O)c(C(=O)Nc2ccncc2)c(O)c2ccccc21	/	/	18	/	/	/
Cc1cc(NC(=O)c2cccc(S(=O)(=O)N(C)C)c2)n(-c2ccccn2)n1	96	26*	/	/	79	-3
COc1ccccc1N1CCN(C(=O)c2oc3ccccc3c2C)CC1	87	18*	17	4	58	/
CCOc1ccc(N(CC(=O)N2CCc3ccccc32)S(=O)(=O)c2c(C)noc2C)cc1	86	74	27	10	91	-11
C=CCOc1nc2c(c(=O)n(C)c(=O)n2C)n1Cc1ccc(Cl)cc1	96	75	25	/	96	/
COc1ccc(-c2cc(C(F)(F)F)nc(SCC(=O)Nc3sc4c(c3C#N)CCC4)n2)cc1	/	/	/	/	/	1
Cc1c(OCc2ccccc2)c(=O)ccn1Cc1ccc(Cl)cc1	85	3.9*	/	/	63	-2
COc1cc(Nc2nnc(C)s2)c(Cl)cc1Cl	111	91	/	/	104	4
Cc1cc(C)n(-c2nc(Nc3ccccc3C)nc(-n3nc(C)cc3C)n2)n1	23*	54	/	/	74	-8
COc1cccc(CNc2ccc(N3CCC(C)CC3)cc2)c1OC	99	14*	/	/	93	/
O=C(Nc1ccc2nc(-c3cccs3)[nH]c2c1)c1cccs1	92	39*	20	-1	61	-3
COc1ccc(S(=O)(=O)NC2CCCC2)c(Cl)c1Cl	88	91	/	/	81	-10
COc1ccc(N2CCN(C(=O)Cn3nnc(-c4ccc(OC)c(OC)c4)n3)CC2)cc1	100	15*	-6	-7	101	-11
FC(F)(F)c1nnc2c(Sc3ccccc3)nc3ccc(Cl)cc3n12	/	/	/	/	/	-5
CC(Nc1nc(N2CCCCC2)nc2ccccc12)c1ccccc1 (stereo not drawn)	21*	3.2*	/	/	3.6*	25
CCCNC(=O)c1c(N)n(-c2cc(OC)cc(OC)c2)c2nc3ccccc3nc12	91	51	4	-2	56	-20
CCOc1ccc(-c2n[nH]c(C)c2-c2ccccc2OC)c(O)c1	85	6.7*	35	23	58	-3
COC(=O)c1ccc2c(c1)N(Cc1nc(-c3ccc(Cl)cc3)oc1C)C(=O)C1CCCN21 (stereo not drawn)	96	15*	-2	3	87	/
O=C(c1c(O)c2ccccc2oc1=O)C1CCCCC1	90	54	/	/	83	-5
CCCCc1ccc(N2C(=O)[C@@H]3C(CC(N)=O)NC4(C(=O)Nc5ccc(F)cc54)[C@@H]3C2=O)cc1 (stereo partly drawn)	101	99	/	/	82	-6
COc1cccc(Oc2cn[nH]c2-c2ccc(O)cc2O)c1	87	73	96*	4	84	24
N#CC1=C(SCC(=O)NC2CC2)NC(=O)C(C#N)C12CCCCC2 (stereo not drawn)	95	100	7	2	84	1
SMILES	Fibroblast inh	H69AR inhibit	Ecoli tolC	Jurkat tox 60K	HUVEC inhibit	E coli WT exp
C=CCNC(=S)NNC(=O)c1ccc(OCCC)cc1	99	102	/	/	98	/
CCN(CCNC(=O)C1CCCN(Cc2nc(-c3ccc(OC)cc3)oc2C)C1)c1ccccc1 (stereo not drawn)	/	32*	25	3	4.7*	-2
O=C(Nc1nnc(-c2ccc3c(c2)OCCO3)o1)c1ccc(Cc2ccccc2)cc1	89	37*	100*	-21	9.6*	-1
CCCCn1c(CN2CCN(c3cccc(Cl)c3)CC2)nc2c1c(=O)n(C)c(=O)n2C	105	72	31	3	80	8
COc1ccc(-c2nnc(SCCc3ccccc3)n2N)cc1	46*	96	2	-3	100	-1
CCC(C)NC(=O)C1CC(c2cccc(OC)c2)=NO1 (stereo not drawn)	90	86	-8	-1	92	5
O=C(CCC(=O)OCC(=O)c1ccc(Br)cc1)Nc1ccc(Br)c2cccnc12	/	/	/	/	/	-16
N#C/C(=C(/O)CSc1ccccc1C(=O)O)c1nc2ccccc2s1	/	/	/	/	/	-5
